Assay results taken from ChEMBL document CHEMBL4382285, “Discovery of Novel Retigabine Derivatives as Potent KCNQ4 and KCNQ5 Channel Agonists with Improved Specificity” (ACS Med Chem Lett, 2019).

How the values were obtained:
Format in all cases: cell-based
[1] = target: T1, Potassium voltage-gated channel subfamily KQT member 4 (Homo sapiens) (UniProt P56696); assay: Activity at human KCNQ4 expressed in CHOK1 cells assessed as ratio of amplitude of outward current in presence of test compound to amplitude of outward current in absence of test compound at 10 uM at +60 mV by whole cell patch clamp assay
T1 sequence (whole entry): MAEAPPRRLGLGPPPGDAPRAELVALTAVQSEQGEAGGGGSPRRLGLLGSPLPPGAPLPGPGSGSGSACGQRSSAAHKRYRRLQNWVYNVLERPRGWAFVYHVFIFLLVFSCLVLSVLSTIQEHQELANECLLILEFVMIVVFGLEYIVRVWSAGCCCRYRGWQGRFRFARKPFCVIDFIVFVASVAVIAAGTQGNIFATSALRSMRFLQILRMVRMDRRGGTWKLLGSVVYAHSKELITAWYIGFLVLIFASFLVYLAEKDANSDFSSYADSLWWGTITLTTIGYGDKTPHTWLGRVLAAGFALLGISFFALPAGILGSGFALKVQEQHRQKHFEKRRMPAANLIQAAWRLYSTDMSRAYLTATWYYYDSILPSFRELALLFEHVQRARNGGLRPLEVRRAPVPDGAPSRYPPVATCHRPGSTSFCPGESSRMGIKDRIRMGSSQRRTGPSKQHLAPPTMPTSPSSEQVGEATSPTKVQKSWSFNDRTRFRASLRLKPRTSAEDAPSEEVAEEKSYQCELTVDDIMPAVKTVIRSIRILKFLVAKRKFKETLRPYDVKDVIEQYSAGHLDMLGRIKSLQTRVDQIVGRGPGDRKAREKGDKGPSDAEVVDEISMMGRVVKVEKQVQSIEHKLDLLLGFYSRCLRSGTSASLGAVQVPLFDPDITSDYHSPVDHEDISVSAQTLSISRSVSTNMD
Procedure, shortened: (§1)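 CHO-K1 cells individually transfected with a single KCNQ subtype; whole-cell voltage clamp. Held at −80 mV, stepped from −90 to +60 mV in 10 mV increments (1500 ms), then to −120 mV for 500 ms. Outward current at −10 or +60 mV measured before (I0) and after (I) 10 μM compound; I/I0 >1 counts as activation. More than four cells per compound.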

[2] = target: Potassium voltage-gated channel subfamily KQT member 5 (Homo sapiens, UniProt Q9NR82); assay: Activity at human KCNQ5 expressed in CHOK1 cells assessed as ratio of amplitude of outward current in presence of test compound to amplitude of outward current in absence of test compound at 10 uM at +60 mV by whole cell patch clamp assay; procedure, shortened: as §1
Potassium voltage-gated channel subfamily KQT member 5, sequence (Q9NR82 whole entry): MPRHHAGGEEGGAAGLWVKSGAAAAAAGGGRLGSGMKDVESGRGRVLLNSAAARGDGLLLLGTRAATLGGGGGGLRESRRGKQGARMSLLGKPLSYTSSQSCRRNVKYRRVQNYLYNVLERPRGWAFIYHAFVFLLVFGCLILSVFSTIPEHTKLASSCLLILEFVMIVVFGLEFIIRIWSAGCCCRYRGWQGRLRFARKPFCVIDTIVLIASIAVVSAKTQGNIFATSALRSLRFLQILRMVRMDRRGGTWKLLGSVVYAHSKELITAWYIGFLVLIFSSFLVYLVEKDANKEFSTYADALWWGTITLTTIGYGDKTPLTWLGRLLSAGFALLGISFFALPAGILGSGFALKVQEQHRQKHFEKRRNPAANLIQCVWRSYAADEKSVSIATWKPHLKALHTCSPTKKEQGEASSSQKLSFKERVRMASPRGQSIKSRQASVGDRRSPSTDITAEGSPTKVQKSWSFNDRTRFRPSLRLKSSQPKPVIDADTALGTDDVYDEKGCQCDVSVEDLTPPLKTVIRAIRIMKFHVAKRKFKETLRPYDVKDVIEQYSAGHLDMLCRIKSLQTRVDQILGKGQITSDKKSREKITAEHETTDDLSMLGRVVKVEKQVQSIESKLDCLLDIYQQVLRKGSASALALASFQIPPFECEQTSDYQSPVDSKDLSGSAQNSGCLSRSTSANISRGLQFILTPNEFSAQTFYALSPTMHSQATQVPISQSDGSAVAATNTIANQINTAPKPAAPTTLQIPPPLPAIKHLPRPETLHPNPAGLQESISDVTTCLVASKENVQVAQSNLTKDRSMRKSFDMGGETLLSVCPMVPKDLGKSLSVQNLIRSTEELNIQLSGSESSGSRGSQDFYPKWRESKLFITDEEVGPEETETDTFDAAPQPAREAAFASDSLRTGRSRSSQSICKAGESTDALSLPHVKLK

[3] = target: Potassium voltage-gated channel subfamily KQT member 2 (Rattus norvegicus, UniProt O88943); assay: Activation of rat homomeric KCNQ2 expressed in CHOK1 cells increase in current amplitude at 30 uM at -10 mV by whole cell patch clamp assay relative to control
Potassium voltage-gated channel subfamily KQT member 2, sequence (O88943 whole entry): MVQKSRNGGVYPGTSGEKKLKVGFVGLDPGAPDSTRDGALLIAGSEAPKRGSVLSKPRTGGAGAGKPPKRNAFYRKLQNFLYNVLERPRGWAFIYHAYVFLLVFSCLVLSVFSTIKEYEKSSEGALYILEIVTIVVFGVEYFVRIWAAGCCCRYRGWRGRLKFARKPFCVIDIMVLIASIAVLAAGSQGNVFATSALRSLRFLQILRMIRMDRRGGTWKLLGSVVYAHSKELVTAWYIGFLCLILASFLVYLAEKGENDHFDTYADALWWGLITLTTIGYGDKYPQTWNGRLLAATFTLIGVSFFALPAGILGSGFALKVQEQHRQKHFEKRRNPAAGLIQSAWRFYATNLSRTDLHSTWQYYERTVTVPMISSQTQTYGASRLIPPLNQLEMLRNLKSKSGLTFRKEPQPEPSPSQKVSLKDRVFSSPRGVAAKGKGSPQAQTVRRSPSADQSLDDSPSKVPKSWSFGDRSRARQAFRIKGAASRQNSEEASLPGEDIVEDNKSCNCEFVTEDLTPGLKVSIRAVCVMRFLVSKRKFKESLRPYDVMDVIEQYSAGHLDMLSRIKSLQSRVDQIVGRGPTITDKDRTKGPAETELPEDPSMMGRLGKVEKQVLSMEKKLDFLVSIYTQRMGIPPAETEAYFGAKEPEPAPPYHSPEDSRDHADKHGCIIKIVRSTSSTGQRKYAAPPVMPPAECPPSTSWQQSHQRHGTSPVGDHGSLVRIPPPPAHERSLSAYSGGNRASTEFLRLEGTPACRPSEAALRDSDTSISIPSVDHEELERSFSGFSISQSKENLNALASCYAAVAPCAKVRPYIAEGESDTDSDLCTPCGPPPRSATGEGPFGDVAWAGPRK
Procedure, shortened: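 CHO-K1 cells expressing homomeric KCNQ2, recorded by whole-cell voltage clamp. Holding potential −80 mV with step depolarizations; current amplitude at −10 mV compared before and after compound across 1–30 μM, reported as percent change in current.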

[4] = target: Potassium voltage-gated channel subfamily KQT member 2 (Rattus norvegicus) (UniProt O88943); assay: Activity at rat KCNQ2 expressed in CHOK1 cells assessed as ratio of amplitude of outward current in presence of test compound to amplitude of outward current in absence of test compound at 10 uM at -10 mV by whole cell patch clamp assay
Potassium voltage-gated channel subfamily KQT member 2 (Rattus norvegicus), sequence (O88943 whole entry): as above
Procedure, shortened: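 CHO-K1 cells expressing the channel, whole-cell voltage clamp, compound at 10 μM. Read-out is the outward current ratio I/I0 with and without compound, taken at −10 mV. I/I0 > 1 counts as activation and < 1 as inhibition. More than four cells per compound.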

C#CCN(Cc1ccc(F)cc1)c1ccc(NC(=O)OCC)c(NC(=O)OCC)c1
Ratio [1]: 6.6
Ratio [2]: 4.8
Activity [3]: 2%
Ratio [4]: 0.94
